Measurements reported in ChEMBL document CHEMBL4346653, “A2B Adenosine Receptor Antagonists with Picomolar Potency” (J Med Chem, 2019).
Values after ≈ are worked out from the molar mass of the structure shown.

Legend:
Adenosine receptor A3 [1] = target: T1, Adenosine receptor A3 (Mus musculus, UniProt Q61618); assay: Displacement of [3H]NECA from recombinant mouse A3 adenosine receptor expressed in CHO cell membranes measured after 180 mins by liquid scintillation counting method
T1 sequence (Q61618 whole entry): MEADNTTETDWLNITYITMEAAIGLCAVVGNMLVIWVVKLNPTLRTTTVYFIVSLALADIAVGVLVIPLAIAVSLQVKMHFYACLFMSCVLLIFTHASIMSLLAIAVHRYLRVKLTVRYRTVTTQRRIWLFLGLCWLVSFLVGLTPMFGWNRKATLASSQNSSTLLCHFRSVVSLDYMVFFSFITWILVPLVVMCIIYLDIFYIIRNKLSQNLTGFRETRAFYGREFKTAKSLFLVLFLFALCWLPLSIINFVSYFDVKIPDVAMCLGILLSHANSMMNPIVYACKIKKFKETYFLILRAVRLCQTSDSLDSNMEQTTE

Adenosine receptor A3 [2] = target: T2, Adenosine receptor A3 (Rattus norvegicus, UniProt P28647); assay: Binding affinity to rat A3 adenosine receptor
T2 sequence (P28647 whole entry): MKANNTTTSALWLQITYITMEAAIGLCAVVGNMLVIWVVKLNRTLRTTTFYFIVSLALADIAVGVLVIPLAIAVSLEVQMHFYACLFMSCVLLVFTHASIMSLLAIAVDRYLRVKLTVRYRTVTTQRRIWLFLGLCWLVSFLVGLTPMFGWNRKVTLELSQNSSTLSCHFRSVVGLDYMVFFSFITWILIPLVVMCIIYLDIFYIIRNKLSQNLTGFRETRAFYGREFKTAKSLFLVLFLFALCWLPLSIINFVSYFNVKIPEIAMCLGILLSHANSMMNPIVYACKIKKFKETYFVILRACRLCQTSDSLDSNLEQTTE

Adenosine receptor A2a [3] = target: Adenosine receptor A2a (Mus musculus, UniProt Q60613); assay: Displacement of [3H]MSX-2 from recombinant mouse A2A adenosine receptor expressed in CHO cell membranes measured after 60 mins by liquid scintillation counting method
Adenosine receptor A2b [4] = target: T3, Adenosine receptor A2b (Mus musculus, UniProt Q60614); assay: Displacement of [3H]PSB-603 from recombinant mouse A2B adenosine receptor expressed in CHO cell membranes measured after 75 mins by liquid scintillation counting method
T3 sequence (Q60614 whole entry): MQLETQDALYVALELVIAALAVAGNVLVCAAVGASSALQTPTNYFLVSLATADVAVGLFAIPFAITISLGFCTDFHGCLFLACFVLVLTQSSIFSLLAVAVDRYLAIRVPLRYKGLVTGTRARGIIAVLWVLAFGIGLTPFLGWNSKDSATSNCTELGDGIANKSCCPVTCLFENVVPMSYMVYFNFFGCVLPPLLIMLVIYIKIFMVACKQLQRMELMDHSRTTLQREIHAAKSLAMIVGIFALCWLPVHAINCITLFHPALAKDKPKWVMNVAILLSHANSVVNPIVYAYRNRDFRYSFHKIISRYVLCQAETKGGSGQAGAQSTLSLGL

Adenosine receptor A1 [5] = target: T4, Adenosine receptor A1 (Mus musculus, UniProt Q60612); assay: Displacement of [3H]CCPA from recombinant mouse A1 adenosine receptor expressed in CHO cell membranes measured after 60 mins by liquid scintillation counting method
T4 sequence (Q60612 whole entry): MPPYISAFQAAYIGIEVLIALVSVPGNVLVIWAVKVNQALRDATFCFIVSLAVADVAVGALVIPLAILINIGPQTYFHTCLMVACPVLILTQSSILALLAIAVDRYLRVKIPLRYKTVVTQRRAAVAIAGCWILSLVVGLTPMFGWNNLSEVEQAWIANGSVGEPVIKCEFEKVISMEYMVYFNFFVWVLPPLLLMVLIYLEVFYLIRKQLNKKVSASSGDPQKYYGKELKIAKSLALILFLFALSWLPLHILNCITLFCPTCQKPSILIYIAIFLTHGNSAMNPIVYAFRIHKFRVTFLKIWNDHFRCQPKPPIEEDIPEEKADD

Adenosine receptor A2a [6] = target: T5, Adenosine receptor A2a (Homo sapiens, UniProt P29274); assay: Displacement of [3H]ZM241385 from recombinant human A2A adenosine receptor expressed in CHO cell membranes measured after 60 mins by topcount scintillation counting method
Adenosine receptor A3 [7] = target: T6, Adenosine receptor A3 (Homo sapiens, UniProt P0DMS8); assay: Displacement of [3H]MRE3008-F20 from recombinant human A3 adenosine receptor expressed in CHO cell membranes measured after 120 mins by topcount scintillation counting method
T6 sequence (P0DMS8 whole entry): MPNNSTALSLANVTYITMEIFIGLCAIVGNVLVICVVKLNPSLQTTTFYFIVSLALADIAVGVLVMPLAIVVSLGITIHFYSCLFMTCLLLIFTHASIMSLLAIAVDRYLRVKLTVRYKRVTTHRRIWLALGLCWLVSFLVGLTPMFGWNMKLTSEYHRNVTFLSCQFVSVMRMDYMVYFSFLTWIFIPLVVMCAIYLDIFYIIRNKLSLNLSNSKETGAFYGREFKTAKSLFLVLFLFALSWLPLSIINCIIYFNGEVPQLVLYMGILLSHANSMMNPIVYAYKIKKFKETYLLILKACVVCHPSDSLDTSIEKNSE

Adenosine receptor A2b [8] = target: T7, Adenosine receptor A2b (Homo sapiens, UniProt P29275); assay: Displacement of [3H]DPCPX from recombinant human A2B adenosine receptor expressed in HEK293 cell membranes measured after 60 mins by topcount scintillation counting method
T7 sequence (P29275 whole entry): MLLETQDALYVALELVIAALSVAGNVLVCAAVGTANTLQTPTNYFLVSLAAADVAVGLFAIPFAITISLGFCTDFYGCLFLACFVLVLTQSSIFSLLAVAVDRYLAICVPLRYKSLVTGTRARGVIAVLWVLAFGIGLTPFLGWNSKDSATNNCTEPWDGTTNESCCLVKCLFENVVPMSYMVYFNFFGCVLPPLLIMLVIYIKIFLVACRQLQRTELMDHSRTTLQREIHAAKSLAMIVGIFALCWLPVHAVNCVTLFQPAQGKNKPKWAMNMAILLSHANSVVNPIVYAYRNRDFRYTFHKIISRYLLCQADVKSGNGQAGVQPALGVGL

Adenosine receptor A1 [9] = target: T8, Adenosine receptor A1 (Homo sapiens, UniProt P30542); assay: Displacement of [3H]DPCPX from recombinant human A1 adenosine receptor expressed in CHO cell membranes measured after 120 mins by topcount scintillation counting method
T8 sequence (P30542 whole entry): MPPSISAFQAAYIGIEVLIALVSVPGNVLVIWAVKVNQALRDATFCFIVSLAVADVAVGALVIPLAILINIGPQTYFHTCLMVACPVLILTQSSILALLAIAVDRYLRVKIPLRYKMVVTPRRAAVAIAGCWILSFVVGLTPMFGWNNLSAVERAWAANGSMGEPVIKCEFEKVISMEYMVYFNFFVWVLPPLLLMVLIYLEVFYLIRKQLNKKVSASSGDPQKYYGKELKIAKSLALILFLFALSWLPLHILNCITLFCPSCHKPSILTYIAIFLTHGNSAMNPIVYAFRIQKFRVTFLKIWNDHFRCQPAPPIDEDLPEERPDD

Adenosine receptor A2a [10] = target: T5, Adenosine receptor A2a; assay: Displacement of [3H]MSX-2 from recombinant human A2A adenosine receptor expressed in CHO cell membranes measured after 60 mins by liquid scintillation counting method
Procedure, shortened: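 Human A2A receptor binding against [3H]MSX-2, n = 3. Ki values (± SEM, nM) come from concentration-inhibition curves. Some Ki values are marked as derived from an extrapolated curve.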

Adenosine receptor A1 [11] = target: T4, Adenosine receptor A1; assay: Displacement of [3H]DPCPX from recombinant mouse A1 adenosine receptor expressed in CHO cell membranes measured after 60 mins by liquid scintillation counting method
Adenosine receptor A2b [12] = target: T9, Adenosine receptor A2b (Rattus norvegicus, UniProt P29276); assay: Displacement of [3H]PSB-603 from recombinant rat A2B adenosine receptor expressed in CHO cell membranes measured after 75 mins by liquid scintillation counting method
T9 sequence (P29276 whole entry): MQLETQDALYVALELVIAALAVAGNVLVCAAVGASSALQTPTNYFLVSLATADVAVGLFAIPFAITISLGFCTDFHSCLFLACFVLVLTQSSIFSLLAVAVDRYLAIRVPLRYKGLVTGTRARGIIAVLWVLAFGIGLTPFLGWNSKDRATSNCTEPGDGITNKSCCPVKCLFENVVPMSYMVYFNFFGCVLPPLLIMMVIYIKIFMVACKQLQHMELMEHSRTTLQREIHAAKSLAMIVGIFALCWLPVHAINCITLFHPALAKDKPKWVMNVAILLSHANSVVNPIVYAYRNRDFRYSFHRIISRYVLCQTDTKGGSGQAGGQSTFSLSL

[13] = Semi-thermodynamic solubility of the compound at 200 uM after 24 hrs by LC/MS-based shake-flask method; type: physicochemical; details: read-out: Therm_solubility

Chain of Adenosine receptor A2a (Mus musculus, UniProt Q60613) (Q60613 whole entry): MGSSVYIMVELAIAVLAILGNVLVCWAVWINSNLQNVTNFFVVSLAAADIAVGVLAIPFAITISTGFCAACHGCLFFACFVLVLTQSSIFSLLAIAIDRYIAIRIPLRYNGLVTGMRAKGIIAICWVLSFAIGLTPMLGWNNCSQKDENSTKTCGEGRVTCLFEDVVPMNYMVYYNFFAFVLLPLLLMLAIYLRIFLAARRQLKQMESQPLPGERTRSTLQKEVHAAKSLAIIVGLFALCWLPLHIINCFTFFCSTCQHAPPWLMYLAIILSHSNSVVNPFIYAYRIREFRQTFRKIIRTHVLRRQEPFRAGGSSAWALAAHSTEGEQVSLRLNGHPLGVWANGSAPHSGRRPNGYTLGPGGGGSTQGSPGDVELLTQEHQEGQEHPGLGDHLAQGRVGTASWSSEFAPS
T5 sequence (P29274 whole entry): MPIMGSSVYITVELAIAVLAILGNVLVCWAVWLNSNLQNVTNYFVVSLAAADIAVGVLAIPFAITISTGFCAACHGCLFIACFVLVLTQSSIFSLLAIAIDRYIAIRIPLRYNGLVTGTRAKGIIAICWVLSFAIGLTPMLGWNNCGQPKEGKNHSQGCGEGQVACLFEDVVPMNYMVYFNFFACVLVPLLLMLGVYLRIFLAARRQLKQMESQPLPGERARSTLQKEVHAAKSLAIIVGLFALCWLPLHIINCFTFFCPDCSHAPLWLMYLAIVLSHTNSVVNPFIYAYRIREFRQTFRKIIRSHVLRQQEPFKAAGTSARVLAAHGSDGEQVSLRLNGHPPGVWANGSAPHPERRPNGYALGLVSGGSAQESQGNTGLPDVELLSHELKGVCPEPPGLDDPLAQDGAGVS

CCCn1c(=O)c2[nH]c(-c3ccc(OCC(=O)Nc4ccc(C#N)cc4)cc3)nc2n(CCC)c1=O
Ki (Adenosine receptor A3 [1]): > 10 µM
Ki (Adenosine receptor A3 [2]): > 10 µM
Ki (Adenosine receptor A2a [3]): > 10 µM
Ki (Adenosine receptor A2b [4]): 0.00312 µM
Ki (Adenosine receptor A1 [5]): 0.00145 µM

O=C(Nc1nc2nn(CCCc3ccccc3)cc2c2nc(-c3ccco3)nn12)c1cccc2ccccc12
Ki (Adenosine receptor A2a [6]): 0.8 µM
Ki (Adenosine receptor A3 [7]): 0.3 µM
Ki (Adenosine receptor A2b [8]): 0.02 µM
Ki (Adenosine receptor A1 [9]): 1.1 µM

CCCn1c(=O)[nH]c2nc(-c3ccc(S(=O)(=O)O)cc3)[nH]c2c1=O
Ki (Adenosine receptor A3 [1]): > 10 µM
Ki (Adenosine receptor A2a [10]): 3.79 µM
Ki (Adenosine receptor A3 [2]): > 10 µM
Ki (Adenosine receptor A1 [11]): 0.591 µM
Ki (Adenosine receptor A2a [3]): > 10 µM
Ki (Adenosine receptor A2b [12]): 3.14 µM
Ki (Adenosine receptor A2b [4]): 1.94 µM

CCCn1c(=O)[nH]c2nc(-c3ccc(S(=O)(=O)N4CCN(Cc5ccc(Cl)cc5)CC4)cc3)[nH]c2c1=O
solubility thermodynamic at 24 h, 200 µM [13]: 3.2 µM (≈ 1.74 µg/mL)

CCCn1c(=O)[nH]c2nc(-c3ccc(S(=O)(=O)N4CCN(c5ccc(Cl)cc5)CC4)cc3)[nH]c2c1=O
solubility thermodynamic at 24 h, 200 µM [13]: 3.2 µM (≈ 1.69 µg/mL)
